Experiment [1] is described as follows: reduced viability of SK-BR-3 breast cancer cells – cell-based, 24 h, human, pilot screen (AID 572).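 Note: compound exposure lasted between 18 and 24 h rather than exactly 24 h; 100% = carrier-treated control wells.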 As to conditions: SK-BR-3 viability, CellTiter-Glo luminescence, at 10 µM, stronger effect = lower value.
Experiment [2] in a line: HUVEC growth inhibition – cell-based, human, primary screen (AID 575;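 active = viability at or below 30% in both replicate assays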;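 note: 100% = median of untreated cell wells with 0.1% DMSO on each plate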). As to conditions: HUVEC proliferation, CellTiter-Glo luminescence, 72 h; at 10 µM; stronger effect = lower value. An outline of the steps: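 Assay system: primary human umbilical vein endothelial cells / Buffer or medium: endothelial basal medium with 2% FBS plus growth supplements / Compound dosing: one dose, 10 µM final, 0.1% DMSO / Timing: 72 h treatment at 37 °C / Signal: CTG luminescence / Benchmarks: 32 DMSO-only cell-control wells (high), 32 MePR drug-control wells (low) per plate / Plate: collagen-coated 384-well format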

Experiment [3] can be described thus: H69AR cell proliferation blockers – human, duplicate replicates, primary screen (AID 580;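 active = viability at or under a set limit in both replicates, limit being median viability minus 3 SD, cut at about 48% in these data, passing the limit was not always enough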;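 note: 100% = mean luminescence of untreated wells and 0% = no signal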). As to conditions: H69AR lung tumor cells viability, ATP luminescence, 72 h; at 10 µM; stronger effect = lower value.
Experiment [4] is described as follows: MRP1 drug-resistance reversers in H69AR cells – cell-based, doxorubicin co-treatment, pilot screen (AID 601;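 active = viability loss from added drug above about 55%, and viability with drug at most 40%, in both replicates, limit read from the data, passing the limit was not always enough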). As to conditions: CellTiter-Glo, 72 h, at 10 µM; for differential viability (reversal): stronger effect = higher value.
A short description of experiment [5]: yeast transport mutant growth inhibition pilot in 384-well plates, post-Golgi transport modulator project (AID 636; in the data active = inhibition above about 31%). As to conditions: absorbance 615 nm, about 18 h, stronger effect = higher value.
A short description of experiment [6]: growth suppression of yeast trafficking mutant, preliminary HTS, modulators of trafficking downstream of Golgi apparatus project, 1536-format plate, OD 615 nm (AID 637; in the data active = inhibition above about 30%). As to conditions: yeast transport mutant growth, absorbance 615 nm, 18 h; stronger effect = higher value.
[7] abbreviates: H69AR cells + 2 uM doxorubicin, measured here: viability with 2 uM doxorubicin, stronger effect = lower value.
Setting [8] is: H69AR cells, compound alone cytotoxicity.

Calls of active or inactive are those of the source.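 Rule for the calls, unless noted: active = viability at or below 10% of carrier control in both of two separate runs; inconclusive = viability at or below 10% in only one of the two runs; inactive = the rest.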

As for `CCc1cccc2c3c([nH]c12)C(CC)(CC(=O)O)OCC3` (stereo unspecified), the viability in experiment [1] was 113% (inactive); in experiment [2] it was 72% (inactive); in experiment [3], 100% (inactive); in experiment [4] (setting [7]) it was 99.1%; in experiment [4] (setting [8]), 100%. Also, in experiment [4] (H69AR cells + 2 uM doxorubicin), the differential viability (reversal) was 1.21% (inactive). The inhibition is 1.56% (inactive) in experiment [5] and 0.67% (inactive) in experiment [6].

Take `CC[C@H](C)C(=O)O[C@H]1C[C@@H](C)C=C2C=C[C@H](C)[C@H](CC[C@@H]3C[C@@H](O)CC(=O)O3)[C@H]21`: the viability in experiment [1] is 110% (inactive); in experiment [2], 50.6% (inactive); in experiment [3], 72.2% (inactive); in experiment [4] (setting [7]) it was 78.7%; in experiment [4] (setting [8]), 72.2%. In addition, in experiment [4] (H69AR cells + 2 uM doxorubicin), the differential viability (reversal) was -6.58% (inactive). The inhibition in experiment [5] was -1.82% (inactive); in experiment [6] it was 2.83% (inactive).

For `COc1cc2[nH]c3c(=O)n(CCN(C(C)C)C(C)C)cnc3c2cc1OC`, the viability in experiment [1] is 95% (inactive); in experiment [2], 99.1% (inactive); in experiment [3], 83.5% (inactive); in experiment [4] (setting [7]) it was 83.9%; in experiment [4] (setting [8]), 83.5%. Moreover, the differential viability (reversal) in experiment [4] (H69AR cells + 2 uM doxorubicin) is -0.365% (inactive). Further, the values for the inhibition in experiment [5] and in experiment [6] were -6.89% (inactive) and 4.91% (inactive), respectively.

On to `Cc1nc2nc(-c3cccnc3)nn2c(C)c1Cl`, for which the viability in experiment [1] was 109% (inactive); in experiment [2], 87.4% (inactive); in experiment [3], 102% (inactive); in experiment [4] (setting [7]) it was 89.2%; in experiment [4] (setting [8]) it was 102%. Besides, the differential viability (reversal) in experiment [4] (H69AR cells + 2 uM doxorubicin) is 12.9% (inactive). In addition, the inhibition in experiment [5] is -3.78% (inactive); in experiment [6], -3.27% (inactive).

For the compound `Cc1ccc(C)c(-n2nnnc2SCC(=O)NCCC2=CCCCC2)c1`, the viability in experiment [1] was 91% (inactive); in experiment [2], 73.5% (inactive); in experiment [3], 93.2% (inactive); in experiment [4] (setting [7]) it was 105%; in experiment [4] (setting [8]) it was 93.2%. The differential viability (reversal) in experiment [4] (H69AR cells + 2 uM doxorubicin) is -11.3% (inactive). The figures for the inhibition in experiment [5] and in experiment [6] were -4.66% (inactive) and 2.36% (inactive), respectively.

For the compound `COC(=O)Nc1ccc(S(=O)(=O)N2CCCCCC2)cc1`, the viability in experiment [1] is 99% (inactive); in experiment [2] it was 93.7% (inactive); in experiment [3] it was 80.3% (inactive); in experiment [4] (setting [7]), 91%; in experiment [4] (setting [8]), 80.3%. The differential viability (reversal) in experiment [4] (H69AR cells + 2 uM doxorubicin) was -10.7% (inactive). Moreover, the inhibition was -10.1% (inactive) in experiment [5] and -2% (inactive) in experiment [6].

With `CCOC(=O)c1ccc(N(CC(=O)NC2CCCC2)C(=O)CNC(=O)c2ccco2)cc1`, the viability is 90% (inactive) in experiment [1]; 95.4% (inactive) in experiment [2]; 93.9% (inactive) in experiment [3]; 92.4% in experiment [4] (setting [7]); 93.9% in experiment [4] (setting [8]). Also, the differential viability (reversal) in experiment [4] (H69AR cells + 2 uM doxorubicin) was 1.51% (inactive). In addition, the inhibition is 0.13% (inactive) in experiment [5] and -2.46% (inactive) in experiment [6].

Regarding `COc1ccc(NC(=O)CSc2nc3c(c(=O)n2-c2ccc(F)cc2)SCC3)c(OC)c1`, the viability in experiment [1] is 89% (inactive); in experiment [2], 91.1% (inactive); in experiment [3], 90.7% (inactive); in experiment [4] (setting [7]) it was 77.5%; in experiment [4] (setting [8]), 90.7%. For the same compound, the differential viability (reversal) in experiment [4] (H69AR cells + 2 uM doxorubicin) was 13.1% (inactive). In addition, the values for the inhibition in experiment [5] and in experiment [6] were -6.71% (inactive) and 3.87% (inactive), respectively.

For the compound `COc1ccc(CCNc2oc(COc3ccc(F)cc3)nc2C#N)cc1`, the viability in experiment [1] is 164% (inactive); in experiment [2] it was 76.2% (inactive); in experiment [3], 93.7% (inactive); in experiment [4] (setting [7]) it was 91.1%; in experiment [4] (setting [8]), 93.7%. In addition, the differential viability (reversal) in experiment [4] (H69AR cells + 2 uM doxorubicin) was 2.54% (inactive). The inhibition was -4.73% (inactive) in experiment [5] and 1.27% (inactive) in experiment [6].

With `COCCNC(=O)NC(=O)COC(=O)Cc1ccc2c(c1)OCCO2`, the viability in experiment [1] is 81% (inactive); in experiment [2], 111% (inactive); in experiment [3], 99.2% (inactive); in experiment [4] (setting [7]), 92.6%; in experiment [4] (setting [8]), 99.2%. The differential viability (reversal) in experiment [4] (H69AR cells + 2 uM doxorubicin) is 6.6% (inactive). Further, the inhibition in experiment [5] was -2.88% (inactive); in experiment [6], 3.82% (inactive).

In the case of `O=C(O)CSC1CC(=O)N(c2ccc(Cl)c(Cl)c2)C1=O` (stereo unspecified), the viability in experiment [1] was 104% (inactive); in experiment [2], 109% (inactive); in experiment [3], 98.8% (inactive); in experiment [4] (setting [7]), 91.1%; in experiment [4] (setting [8]), 98.8%. Besides, the differential viability (reversal) in experiment [4] (H69AR cells + 2 uM doxorubicin) was 7.75% (inactive). Besides, the inhibition in experiment [5] is -8.38% (inactive); in experiment [6], 0.36% (inactive).

Consider `Cc1cc(C)nc(SCc2nnc(SCC(=O)Nc3ncc(C)s3)n2Cc2ccco2)n1`, for which the viability in experiment [1] was 91% (inactive); in experiment [2], 97.1% (inactive); in experiment [3], 90.4% (inactive); in experiment [4] (setting [7]) it was 82.6%; in experiment [4] (setting [8]), 90.4%. In experiment [4] (H69AR cells + 2 uM doxorubicin), the differential viability (reversal) is 7.87% (inactive). Besides, the inhibition in experiment [5] was -7.87% (inactive); in experiment [6], -5.09% (inactive).
